ChEMBL document CHEMBL3120078, “Benzofuran derivatives as a novel class of inhibitors of mTOR signaling” (Eur J Med Chem, 2014)
Values belong to the compound of their own block, whether it stands above or below them. Activity calls are given as the source filed them. No cut-off for these calls is given here.

How the values were obtained:
SQ20B [1] = assay: Cytotoxicity against human SQ20B cells after 72 hrs by MTT assay; assay type: functional, cell-based
Method in brief: (§1)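 Cells grown in RPMI with 10% FCS, 2 mM glutamine and antibiotics at 37 °C, 5% CO2, seeded at 2 × 10³ cells/well. Treated 72 h, then MTT 0.4 mg/ml for 4 h at 37 °C. Formazan dissolved in DMSO, absorbance read at 560 nm. Untreated wells and cell-free wells as controls. IC50 taken from dose–response curves.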

SQ20B [2] = assay: Binding affinity to PI3K in human SQ20B cells after 10 to 12 hrs by pull down assay; assay type: cell-based
[3] = molecular target: Serine/threonine-protein kinase mTOR (Homo sapiens) (UniProt P42345); assay: Binding affinity to mTOR in human SQ20B cells after 10 to 12 hrs by pull down assay; assay type: cell-based
[4] = molecular target: Regulatory-associated protein of mTOR (Homo sapiens) (UniProt Q8N122); assay: Binding affinity to raptor in human SQ20B cells after 10 to 12 hrs by pull down assay; assay type: cell-based
mTORC1 (Homo sapiens) [5] = molecular target: T1, mTORC1 (Homo sapiens) (UniProt P42345+Q8N122+Q9BVC4); assay: Inhibition of mTORC1 in human SQ20B cells assessed as AKT phosphorylation after 10 to 12 hrs by pull down assay; assay type: cell-based
mTORC1 (Homo sapiens) [6] = molecular target: T1, mTORC1 (Homo sapiens); assay: Inhibition of mTORC1 in human SQ20B cells assessed as inhibition of S6 ribosomal protein phosphorylation after 10 to 12 hrs by pull down assay; assay type: cell-based
[7] = molecular target: Rapamycin-insensitive companion of mTOR (Homo sapiens) (UniProt Q6R327); assay: Binding affinity to rictor in human SQ20B cells after 10 to 12 hrs by pull down assay; assay type: cell-based
[8] = molecular target: T2, 3-phosphoinositide-dependent protein kinase 1 (Homo sapiens) (UniProt O15530); assay: Binding affinity to PDK1 in human SQ20B cells after 10 to 12 hrs by pull down assay; assay type: cell-based
T2 sequence (whole entry): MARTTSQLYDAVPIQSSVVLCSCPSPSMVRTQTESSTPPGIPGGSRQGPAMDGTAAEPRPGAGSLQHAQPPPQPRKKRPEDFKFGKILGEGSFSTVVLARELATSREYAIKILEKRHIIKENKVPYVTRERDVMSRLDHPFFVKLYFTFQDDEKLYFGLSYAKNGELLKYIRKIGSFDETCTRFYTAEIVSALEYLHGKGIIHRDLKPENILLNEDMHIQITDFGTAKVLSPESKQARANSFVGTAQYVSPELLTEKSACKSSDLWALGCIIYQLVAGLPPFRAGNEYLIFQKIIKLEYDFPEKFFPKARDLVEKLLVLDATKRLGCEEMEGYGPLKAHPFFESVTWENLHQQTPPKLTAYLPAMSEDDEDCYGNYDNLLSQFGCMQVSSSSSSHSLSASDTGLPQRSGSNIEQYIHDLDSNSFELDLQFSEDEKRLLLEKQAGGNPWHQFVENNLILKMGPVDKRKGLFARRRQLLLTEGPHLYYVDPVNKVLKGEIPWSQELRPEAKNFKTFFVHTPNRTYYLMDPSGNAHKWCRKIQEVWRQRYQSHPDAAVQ

[9] = molecular target: T3, RAC-alpha serine/threonine-protein kinase (Homo sapiens, UniProt P31749); assay: Binding affinity to Akt in human SQ20B cells after 10 to 12 hrs by pull down assay; assay type: cell-based
[10] = Cytotoxicity against human ColoR cells after 72 hrs by MTT assay; assay type: functional, cell-based; method in brief: as §1
OVCAR-3 = assay: Cytotoxicity against human OVCAR3 cells after 72 hrs by MTT assay; assay type: functional, cell-based; conditions: OVCAR-3, 72 h
COLO 205 = assay: Cytotoxicity against human COLO205 cells after 72 hrs by MTT assay; assay type: functional, cell-based; conditions: COLO 205, 72 h; method in brief: as §1
HT-29 = assay: Cytotoxicity against human HT-29 cells after 72 hrs by MTT assay; assay type: functional, cell-based; conditions: HT-29, 72 h; method in brief: as §1
DU-145 = assay: Cytotoxicity against human DU145 cells after 72 hrs by MTT assay; assay type: functional, cell-based; conditions: DU-145, 72 h
CAKI-1 = assay: Cytotoxicity against human Caki1 cells after 72 hrs by MTT assay; assay type: functional, cell-based; conditions: CAKI-1, 72 h
[11] = Cytotoxicity against human SKHEP1 cells after 72 hrs by MTT assay; assay type: functional, cell-based; conditions: SK-HEP1, 72 h
HOP-62 = assay: Cytotoxicity against human HOP62 cells after 72 hrs by MTT assay; assay type: functional, cell-based; conditions: HOP-62, 72 h; method in brief: as §1
HCT-116 = assay: Cytotoxicity against human HCT116 cells after 72 hrs by MTT assay; assay type: functional, cell-based; conditions: HCT-116, 72 h; method in brief: as §1
HOP-92 = assay: Cytotoxicity against human HOP92 cells after 72 hrs by MTT assay; assay type: functional, cell-based; conditions: HOP-92, 72 h
HCC 2998 = assay: Cytotoxicity against human HCC2998 cells after 72 hrs by MTT assay; assay type: functional, cell-based; conditions: HCC 2998, 72 h
[12] = Cytotoxicity against human 786-O cells; assay type: functional, cell-based; conditions: 786-0
[13] = molecular target: T3, RAC-alpha serine/threonine-protein kinase; assay: Inhibition of Akt/mTOR in human 786-O cells assessed as inhibition of nuclear export of transcription factor FOXO1a; assay type: cell-based

T1 sequence (Q8N122 whole entry, looked up, other chains not shown): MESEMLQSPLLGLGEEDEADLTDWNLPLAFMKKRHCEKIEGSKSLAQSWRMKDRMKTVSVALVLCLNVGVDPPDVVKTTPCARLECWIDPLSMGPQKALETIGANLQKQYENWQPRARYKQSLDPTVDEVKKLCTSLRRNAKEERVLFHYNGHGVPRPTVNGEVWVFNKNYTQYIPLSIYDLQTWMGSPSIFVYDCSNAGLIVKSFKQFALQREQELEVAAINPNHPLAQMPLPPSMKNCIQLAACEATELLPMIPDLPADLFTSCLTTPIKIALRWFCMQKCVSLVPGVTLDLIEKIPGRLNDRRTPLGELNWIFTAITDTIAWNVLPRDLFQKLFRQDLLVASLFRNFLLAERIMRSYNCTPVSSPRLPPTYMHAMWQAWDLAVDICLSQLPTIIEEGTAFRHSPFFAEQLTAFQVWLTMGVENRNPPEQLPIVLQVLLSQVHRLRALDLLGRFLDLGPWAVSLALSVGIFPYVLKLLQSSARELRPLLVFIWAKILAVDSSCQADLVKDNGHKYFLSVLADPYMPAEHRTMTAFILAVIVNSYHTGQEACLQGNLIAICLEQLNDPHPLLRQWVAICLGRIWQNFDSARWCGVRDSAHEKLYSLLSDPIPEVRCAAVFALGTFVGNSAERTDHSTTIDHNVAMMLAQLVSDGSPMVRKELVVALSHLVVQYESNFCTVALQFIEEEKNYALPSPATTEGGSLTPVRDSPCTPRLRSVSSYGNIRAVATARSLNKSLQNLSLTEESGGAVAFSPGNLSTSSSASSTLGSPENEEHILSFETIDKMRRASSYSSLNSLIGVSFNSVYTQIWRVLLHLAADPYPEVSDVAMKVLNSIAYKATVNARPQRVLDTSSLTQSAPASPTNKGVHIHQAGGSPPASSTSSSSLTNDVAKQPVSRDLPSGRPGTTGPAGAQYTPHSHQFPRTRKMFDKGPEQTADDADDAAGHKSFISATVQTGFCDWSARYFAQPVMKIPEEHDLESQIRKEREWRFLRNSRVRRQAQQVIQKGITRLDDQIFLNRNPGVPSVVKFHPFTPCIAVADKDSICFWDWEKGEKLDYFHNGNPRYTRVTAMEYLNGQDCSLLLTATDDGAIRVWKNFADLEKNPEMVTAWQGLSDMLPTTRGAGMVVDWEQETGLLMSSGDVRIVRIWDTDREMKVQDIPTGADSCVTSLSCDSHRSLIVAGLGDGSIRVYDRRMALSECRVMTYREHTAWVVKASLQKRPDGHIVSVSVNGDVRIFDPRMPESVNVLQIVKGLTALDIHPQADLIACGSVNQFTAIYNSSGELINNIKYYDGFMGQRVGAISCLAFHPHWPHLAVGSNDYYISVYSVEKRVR
T1 sequence (Q9BVC4 whole entry, looked up, other chains not shown): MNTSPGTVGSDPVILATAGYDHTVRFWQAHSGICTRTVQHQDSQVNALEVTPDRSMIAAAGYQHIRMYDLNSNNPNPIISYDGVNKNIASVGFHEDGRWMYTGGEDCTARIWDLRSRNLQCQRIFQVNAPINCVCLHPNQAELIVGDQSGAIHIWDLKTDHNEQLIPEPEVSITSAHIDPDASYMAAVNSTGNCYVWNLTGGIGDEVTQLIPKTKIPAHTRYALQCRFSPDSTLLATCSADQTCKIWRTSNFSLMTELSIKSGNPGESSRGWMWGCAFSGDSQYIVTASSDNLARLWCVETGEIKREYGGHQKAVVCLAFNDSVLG
T3 sequence (P31749 whole entry): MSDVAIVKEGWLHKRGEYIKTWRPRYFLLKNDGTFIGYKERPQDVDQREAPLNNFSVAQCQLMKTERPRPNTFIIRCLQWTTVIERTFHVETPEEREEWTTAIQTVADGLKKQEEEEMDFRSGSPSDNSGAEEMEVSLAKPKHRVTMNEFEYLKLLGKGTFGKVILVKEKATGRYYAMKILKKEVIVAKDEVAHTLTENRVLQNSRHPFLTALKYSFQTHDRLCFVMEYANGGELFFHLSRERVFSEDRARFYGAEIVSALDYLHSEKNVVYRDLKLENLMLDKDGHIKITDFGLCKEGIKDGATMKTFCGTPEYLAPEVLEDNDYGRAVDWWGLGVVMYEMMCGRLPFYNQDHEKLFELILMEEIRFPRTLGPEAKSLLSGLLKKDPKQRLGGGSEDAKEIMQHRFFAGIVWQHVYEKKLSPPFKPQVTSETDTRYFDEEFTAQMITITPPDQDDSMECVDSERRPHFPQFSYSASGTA
Sequence of Regulatory-associated protein of mTOR (Homo sapiens) (Q8N122 whole entry): as the sequence (Q8N122 whole entry, looked up, other chains not shown) above
Sequence of Rapamycin-insensitive companion of mTOR (Homo sapiens) (Q6R327 whole entry): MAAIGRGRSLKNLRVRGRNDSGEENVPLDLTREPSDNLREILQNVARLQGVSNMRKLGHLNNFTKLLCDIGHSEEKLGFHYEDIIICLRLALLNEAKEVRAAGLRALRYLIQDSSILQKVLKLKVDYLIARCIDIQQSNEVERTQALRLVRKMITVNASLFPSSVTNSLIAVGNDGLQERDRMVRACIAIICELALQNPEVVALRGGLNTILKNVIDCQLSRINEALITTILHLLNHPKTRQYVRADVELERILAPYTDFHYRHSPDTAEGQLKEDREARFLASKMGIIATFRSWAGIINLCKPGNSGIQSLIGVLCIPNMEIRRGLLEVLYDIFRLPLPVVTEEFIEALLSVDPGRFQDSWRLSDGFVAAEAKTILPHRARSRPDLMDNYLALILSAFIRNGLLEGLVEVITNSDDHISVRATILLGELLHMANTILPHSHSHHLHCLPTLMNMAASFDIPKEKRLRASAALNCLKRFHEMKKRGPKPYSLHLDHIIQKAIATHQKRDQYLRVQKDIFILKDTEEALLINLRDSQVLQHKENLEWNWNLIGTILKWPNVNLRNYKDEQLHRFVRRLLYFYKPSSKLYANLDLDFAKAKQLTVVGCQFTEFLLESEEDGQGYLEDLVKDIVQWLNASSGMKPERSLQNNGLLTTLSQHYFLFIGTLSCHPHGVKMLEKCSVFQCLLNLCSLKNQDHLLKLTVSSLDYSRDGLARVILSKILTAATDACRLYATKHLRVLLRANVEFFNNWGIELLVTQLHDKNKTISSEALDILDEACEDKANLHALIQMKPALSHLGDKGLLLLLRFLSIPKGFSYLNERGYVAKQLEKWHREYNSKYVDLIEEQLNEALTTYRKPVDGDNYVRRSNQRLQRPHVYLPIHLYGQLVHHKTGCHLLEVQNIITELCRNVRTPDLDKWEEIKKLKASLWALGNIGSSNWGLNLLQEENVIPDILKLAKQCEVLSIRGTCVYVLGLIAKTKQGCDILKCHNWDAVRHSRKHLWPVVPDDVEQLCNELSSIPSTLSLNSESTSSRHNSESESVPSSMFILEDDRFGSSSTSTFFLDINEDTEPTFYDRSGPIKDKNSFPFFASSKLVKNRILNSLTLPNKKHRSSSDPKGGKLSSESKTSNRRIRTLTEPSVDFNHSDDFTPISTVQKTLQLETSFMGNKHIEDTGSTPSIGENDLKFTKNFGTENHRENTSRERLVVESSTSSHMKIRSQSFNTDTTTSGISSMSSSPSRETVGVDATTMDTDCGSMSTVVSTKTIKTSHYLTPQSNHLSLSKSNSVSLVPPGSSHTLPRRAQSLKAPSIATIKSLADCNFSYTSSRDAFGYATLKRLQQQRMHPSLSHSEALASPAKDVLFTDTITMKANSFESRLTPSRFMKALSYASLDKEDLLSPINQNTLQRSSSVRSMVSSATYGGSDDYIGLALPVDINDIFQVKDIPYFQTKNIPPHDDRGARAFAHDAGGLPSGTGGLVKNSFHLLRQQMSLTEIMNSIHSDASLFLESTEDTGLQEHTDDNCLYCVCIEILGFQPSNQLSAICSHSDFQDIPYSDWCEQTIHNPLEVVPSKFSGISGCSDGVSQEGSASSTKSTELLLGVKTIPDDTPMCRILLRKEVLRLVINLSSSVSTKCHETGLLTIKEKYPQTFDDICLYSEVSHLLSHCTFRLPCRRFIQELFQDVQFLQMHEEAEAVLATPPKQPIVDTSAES

SMILES: CON(C)Cc1c(O)ccc2oc(Cc3ccccc3)cc12
IC50 (SQ20B [1]): 40 µM

Activity [3]: Active
Activity [4]: inactive
inhibition (mTORC1 (Homo sapiens) [5]): Active
inhibition (mTORC1 (Homo sapiens) [6]): Dose-dependent effect
Activity [7]: inactive
Activity [8]: inactive
Activity [9]: inactive
SMILES: O=C(CCC(=O)ON1C(=O)CCC1=O)NCCNC(=O)COC(=O)NCCOCCOCCOCCOCCOCCOCCNC(=O)C1CCN(C2CCN(Cc3c(O)ccc4oc(-c5ccccc5)cc34)CC2)CC1
Activity (SQ20B [2]): inactive

SMILES: Oc1ccc2oc(Cc3ccccc3)cc2c1CN1CCC(O)CC1
IC50 (SQ20B [1]): 13 µM

SMILES: CO[C@H]1C[C@@H]2CC[C@@H](C)[C@@](O)(O2)C(=O)C(=O)N2CCCC[C@H]2C(=O)O[C@H]([C@H](C)C[C@@H]2CC[C@@H](OCCO)[C@H](OC)C2)CC(=O)[C@H](C)/C=C(\C)[C@@H](O)[C@@H](OC)C(=O)[C@H](C)C[C@H](C)/C=C/C=C/C=C/1C [EVEROLIMUS]
IC50 [10]: 8.7 µM
IC50 (OVCAR-3): 16 µM
IC50 (COLO 205): 20 µM
IC50 (HT-29): 15 µM
IC50 (DU-145): 8 µM
IC50 (CAKI-1): 14 µM
IC50 (SQ20B [1]): 5.5 µM
IC50 [11]: 12 µM
IC50 (HOP-62): 19 µM
IC50 (HCT-116): 12 µM

SMILES: OCCN(Cc1c(O)ccc2oc(Cc3ccccc3)cc12)C1CCCCC1
IC50 (SQ20B [1]): 27 µM

SMILES: CN(Cc1ccccc1)Cc1c(O)ccc2oc(Cc3ccccc3)cc12
IC50 (SQ20B [1]): 12 µM

SMILES: Oc1ccc2oc(C(O)c3ccccc3)cc2c1CN1CCC(N2CCCCC2)CC1 (stereo not given)
IC50 (SQ20B [1]): 13 µM

SMILES: Oc1ccc2oc(Cc3ccccc3)cc2c1CN1CCOCC1
IC50 (SQ20B [1]): 6.5 µM

inhibition (mTORC1 (Homo sapiens) [6]): Dose-dependent effect
SMILES: Oc1ccc2oc(Cc3ccccc3)cc2c1CN1CCC(N2CCCC2)CC1
IC50 (SQ20B [1]): 3 µM

SMILES: Oc1ccc2oc(-c3ccccc3)cc2c1CN1CCC(N2CCCCC2)CC1
IC50 [10]: 18 µM
IC50 (OVCAR-3): 22 µM
IC50 (COLO 205): 6.3 µM
IC50 (HT-29): 45 µM
IC50 (DU-145): 13 µM
IC50 (CAKI-1): 26 µM
IC50 (SQ20B [1]): 2.8 µM
IC50 [11]: 42 µM
IC50 (HOP-62): 54 µM
IC50 (HCT-116): 57 µM

SMILES: CCN(CC)Cc1c(O)ccc2oc(Cc3ccccc3)cc12
IC50 (SQ20B [1]): 12 µM

SMILES: Oc1ccc2oc(Cc3ccccc3)cc2c1CN1CCCC(O)C1 (stereo not given)
IC50 (SQ20B [1]): 11 µM

SMILES: Oc1ccc2oc(Cc3ccccc3)cc2c1CN1CCN(Cc2ccccc2)CC1
IC50 (SQ20B [1]): 36 µM

SMILES: CN(CCO)Cc1c(O)ccc2oc(Cc3ccccc3)cc12
IC50 (SQ20B [1]): 30 µM

SMILES: NC(=O)C1CCN(Cc2c(O)ccc3oc(Cc4ccccc4)cc23)CC1
IC50 (SQ20B [1]): 85 µM

SMILES: CN1CCN(Cc2c(O)ccc3oc(Cc4ccccc4)cc23)CC1
IC50 (SQ20B [1]): 18 µM

SMILES: O=C(c1ccccc1)c1cc2c(CN3CCC(N4CCCCC4)CC3)c(O)ccc2o1
IC50 (SQ20B [1]): 17 µM

SMILES: OCCN(CCO)Cc1c(O)ccc2oc(Cc3ccccc3)cc12
IC50 (SQ20B [1]): > 200 µM

SMILES: OCCOCCN1CCN(Cc2c(O)ccc3oc(Cc4ccccc4)cc23)CC1
IC50 (SQ20B [1]): 21 µM

SMILES: Oc1ccc2oc(Cc3ccccc3)cc2c1CN1CCC(N2CCCCC2)CC1
IC50 [10]: 3.7 µM
IC50 (OVCAR-3): 19 µM
IC50 (COLO 205): 3.1 µM
IC50 (HT-29): 5.1 µM
IC50 (DU-145): 20 µM
IC50 (CAKI-1): 6.9 µM
IC50 (SQ20B [1]): 3 µM
IC50 [11]: 11 µM
IC50 (HOP-62): 11 µM
IC50 (HCT-116): 12 µM

SMILES: COc1cccc2cc(-c3nc([C@H]4CC[C@H](C(=O)O)CC4)n4ncnc(N)c34)[nH]c12 [OSI-027]
IC50 [10]: 5.8 µM
IC50 (OVCAR-3): 8.1 µM
IC50 (COLO 205): 5.8 µM
IC50 (HT-29): 55 µM
IC50 (DU-145): 4.1 µM
IC50 (CAKI-1): 1.9 µM
IC50 (SQ20B [1]): 1.3 µM
IC50 [11]: 3.2 µM
IC50 (HOP-62): 41 µM
IC50 (HCT-116): 5.6 µM

SMILES: O=C(NCCOCCO)C1CCN(C2CCN(Cc3c(O)ccc4oc(Cc5ccccc5)cc34)CC2)CC1
IC50 (SQ20B [1]): 14 µM

SMILES: O=CN1CCN(Cc2c(O)ccc3oc(Cc4ccccc4)cc23)CC1
IC50 (SQ20B [1]): 49 µM

SMILES: Oc1ccc2oc(Cc3ccccc3)cc2c1CN1CCc2ccccc2C1
IC50 (SQ20B [1]): 16 µM

SMILES: Oc1ccc2oc(Cc3ccccc3)cc2c1CN1CCC(c2ccccc2)CC1
IC50 (SQ20B [1]): > 200 µM

SMILES: CN(Cc1c(O)ccc2oc(Cc3ccccc3)cc12)C1CCCCC1
IC50 (SQ20B [1]): 12 µM

IC50 [13]: 20 µM
SMILES: CN(C)Cc1c(O)ccc2oc(Cc3ccccc3)cc12
IC50 (HOP-92): 40 µM
IC50 (HCC 2998): 40 µM
IC50 [12]: 10 µM
IC50 (SQ20B [1]): 33 µM
